Activity calls are given as the source filed them.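 How the source made its calls, unless noted: active means potentiation averaged over duplicate wells exceeding buffer-only control mean by more than 3 SD; inactive means the rest.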
What was measured:
[1] = thallium flux activation in parental CHO cells, counter-screen for KCNQ1 potentiator project (AID 493006;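 active means duplicate-averaged activation above buffer control mean plus 5 SD of those controls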;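 on activation: fluorescence ratio of max minus min over baseline after K+ and Tl+ depolarization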); conditions: parental CHO-K1 cells, FluxOR thallium flux, at 10 µM; stronger effect = higher value
Procedure, shortened: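 Assay system: parental CHO-K1 cells lacking KCNQ1, loaded with FluxOR thallium dye; timing: dye 90 min RT, compound 20 min RT; signal: kinetic thallium-flux fluorescence; repeats: duplicate wells per compound, percent values averaged; benchmarks: buffer and R-L3 controls; reagent: Potassium/thallium depolarization pulse; read-out: fluorescence change ratio scaled 0% buffer, 100% R-L3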

[2] = target: Potassium voltage-gated channel subfamily KQT member 1 (Homo sapiens) (UniProt P51787); test: KCNQ1 potassium channel potentiators, confirmation, FluxOR thallium flux, CHO cells, duplicates (AID 493007); conditions: KCNQ1 cell line, FluxOR thallium flux fluorescence, at 10 µM; stronger effect = higher value, % of reference activator effect, buffer zero;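 on outcome: cells depolarized by a potassium plus thallium sulfate stimulus after compound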
Procedure, shortened: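 material = CHO cells stably expressing the KCNQ1 potassium channel | repeats = duplicate wells per compound | measure = percent activation between buffer and R-L3 responses | signal = FluxOR thallium-flux fluorescence, kinetic read | schedule = FluxOR dye loading 90 min, compound exposure 20 min, room temperature | control set = buffer and R-L3 controls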

[3] = target: Potassium voltage-gated channel subfamily KQT member 2 (Rattus norvegicus) (UniProt O88943); test: rat KCNQ2 channel potentiation, selectivity assay for KCNQ1 potentiator project, KCNQ2-CHO-K1 cells (AID 493009;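 active means mean duplicate potentiation above the buffer control mean plus 5 SD of buffer wells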;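 further: assay conditions were tuned for KCNQ1 rather than KCNQ2 modulators; signal is max minus min fluorescence divided by baseline after thallium stimulus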); conditions: FluxOR thallium flux fluorescence, at 10 µM; stronger effect = higher value, scaled: buffer 0, activator control 100
[4] = target: Potassium voltage-gated channel subfamily KQT member 1 (Homo sapiens) (UniProt P51787); test: KCNQ1 channel current potentiators, confirmation, orthogonal assay for KCNQ1 potentiator project, IonWorks patch clamp, KCNQ1-CHO cells (AID 493184;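 active means current rise at least 3 SD above the untreated control mean in each of two repeat wells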); conditions: automated patch clamp current, at 10 µM; stronger effect = higher value
Procedure, shortened: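 Assay system – CHO cells carrying KCNQ1 · Medium – pH 7.4 external bath · Probe or stimulus – depolarizing pulse to +40 mV from -90 mV · Compound dosing – one dose, 10 µM final · Measured by – automated perforated-patch electrophysiology · Measure – % potentiation of steady-state current relative to pre-compound · Repeats – two replicates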

Chain of Potassium voltage-gated channel subfamily KQT member 1 (Homo sapiens) (P51787 whole entry, looked up): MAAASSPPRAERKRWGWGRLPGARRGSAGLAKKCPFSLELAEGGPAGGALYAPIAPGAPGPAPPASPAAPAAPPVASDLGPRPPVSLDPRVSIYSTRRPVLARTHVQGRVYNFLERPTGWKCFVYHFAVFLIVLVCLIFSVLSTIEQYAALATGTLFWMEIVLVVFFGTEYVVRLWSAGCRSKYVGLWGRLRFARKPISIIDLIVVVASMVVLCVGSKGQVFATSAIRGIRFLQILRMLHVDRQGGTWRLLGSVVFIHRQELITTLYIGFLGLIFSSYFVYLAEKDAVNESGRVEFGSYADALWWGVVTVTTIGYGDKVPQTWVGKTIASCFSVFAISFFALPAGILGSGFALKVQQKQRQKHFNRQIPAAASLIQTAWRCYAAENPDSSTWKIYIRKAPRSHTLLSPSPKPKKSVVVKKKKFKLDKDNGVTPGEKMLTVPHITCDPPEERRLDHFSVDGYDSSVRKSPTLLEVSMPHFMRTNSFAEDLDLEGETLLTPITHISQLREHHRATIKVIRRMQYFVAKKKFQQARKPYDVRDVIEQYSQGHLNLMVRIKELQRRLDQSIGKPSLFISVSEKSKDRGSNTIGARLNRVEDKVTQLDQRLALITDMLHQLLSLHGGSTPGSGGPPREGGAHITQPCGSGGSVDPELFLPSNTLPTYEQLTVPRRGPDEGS
Chain of Potassium voltage-gated channel subfamily KQT member 2 (Rattus norvegicus) (O88943 whole entry, looked up): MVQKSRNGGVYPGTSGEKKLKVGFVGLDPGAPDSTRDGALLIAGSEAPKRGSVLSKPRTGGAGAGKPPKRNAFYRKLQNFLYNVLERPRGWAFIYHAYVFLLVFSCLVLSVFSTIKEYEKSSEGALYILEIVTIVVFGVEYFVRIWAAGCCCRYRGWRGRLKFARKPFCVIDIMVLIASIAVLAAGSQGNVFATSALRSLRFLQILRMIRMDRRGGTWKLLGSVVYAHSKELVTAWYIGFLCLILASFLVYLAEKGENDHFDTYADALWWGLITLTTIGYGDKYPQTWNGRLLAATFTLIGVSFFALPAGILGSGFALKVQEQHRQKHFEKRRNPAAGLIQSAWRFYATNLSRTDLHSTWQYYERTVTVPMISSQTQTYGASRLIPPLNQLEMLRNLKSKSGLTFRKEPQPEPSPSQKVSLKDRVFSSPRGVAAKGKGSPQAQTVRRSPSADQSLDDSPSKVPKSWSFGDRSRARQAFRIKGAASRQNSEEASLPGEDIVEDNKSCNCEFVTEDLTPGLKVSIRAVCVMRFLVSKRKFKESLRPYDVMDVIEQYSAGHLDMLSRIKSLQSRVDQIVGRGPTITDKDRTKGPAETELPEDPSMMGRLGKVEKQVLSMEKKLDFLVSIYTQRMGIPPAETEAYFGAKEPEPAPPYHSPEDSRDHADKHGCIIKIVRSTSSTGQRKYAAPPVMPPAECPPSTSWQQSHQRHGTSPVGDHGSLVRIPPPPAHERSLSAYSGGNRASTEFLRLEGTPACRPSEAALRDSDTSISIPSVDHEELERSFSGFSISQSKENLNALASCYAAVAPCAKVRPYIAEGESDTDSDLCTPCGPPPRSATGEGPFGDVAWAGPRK

SMILES	activation [1]	potentiation [2]	potentiation [3]	outcome [4]	outcome [1]	outcome [2]	outcome [3]
Cc1sc2ncnc(SCC(=O)c3ccc(O)cc3O)c2c1C	150% (active)	20.5% (active)	176% (active)	inactive			
COc1ccc2c(-c3ccccc3)cc(=S)[nH]c2c1	210% (active)	50.5% (active)	231% (active)	inactive			
O=c1cc(-c2ccccc2)cc(-c2ccccc2)n1O	254% (active)	87.5% (active)	322% (active)	inactive			
Cc1ccccc1C(=O)c1c[nH]c(C(=O)N2CCN(c3ccccc3F)CC2)c1				inactive	inactive	inactive	inactive
Cc1ccc(-c2csc3ncnc(SCc4ccc(C(=O)O)cc4)c23)cc1	197% (active)	36.5% (active)	175% (active)	inactive			
NC(=S)Nc1nc2ccccc2s1	165% (active)	54.5% (active)	186% (active)	inactive			
Cc1cc([N+](=O)[O-])ccc1-c1ccc(C2Nc3ccccc3C(=O)N2O)o1 (stereo not given)	174% (active)	18.5% (active)	158% (active)	inactive			
O=C(c1ccccn1)c1ncc(C(F)(F)F)cc1Cl				inactive	inactive	inactive	inactive
N=C1S/C(=C\c2ccc(-c3cccc(Cl)c3)o2)C(=O)N1c1nccs1		19% (active)		inactive	inactive		inactive
CCCOc1ccccc1Cn1c(=O)oc2ccc(C)cc21				inactive	inactive	inactive	inactive
CCSc1nnc(NS(=O)(=O)c2ccc(OC)cc2)s1				inactive	inactive	inactive	inactive
Nc1nc(C23CC4CC(CC(C4)C2)C3)cs1			168% (active)	inactive	inactive	inactive	
CCc1nccn1S(=O)(=O)c1ccc2ccc(C)cc2c1				inactive	inactive	inactive	inactive
CSc1nc(-c2ccccc2)[nH]c(=S)c1C(C)=O	520% (active)	138% (active)	474% (active)	inactive			
COc1ccc(-n2nnnc2-c2ccccc2)cc1				inactive	inactive	inactive	inactive
COc1ccc(/C=N\NC(=S)SCN2C(=O)C3CCC(C)(C2=O)C3(C)C)cc1 (stereo not given)				inactive	inactive	inactive	inactive
O=C(NN=C1CCCC1)c1n[nH]c2c1CCC2	196% (active)	35% (active)	178% (active)	inactive			
Cn1ccnc1C(OC(=O)c1ccc(Cl)cc1)C(F)(F)F (stereo not given)				inactive	inactive	inactive	inactive
COc1ccc(C(=O)NNC(=O)C(=O)NC2CCCCC2)cc1		22% (active)	168% (active)	inactive	inactive		
Cc1sc(NC(=O)c2ccccc2)c(C(c2ccc(Cl)cc2)N2CCN(CCO)CC2)c1C (stereo not given)				inactive	inactive	inactive	inactive
CCC1(C)Cc2c(sc3nc(SC)[nH]c(=S)c23)CO1 (stereo not given)	550% (active)	194% (active)	534% (active)	inactive			
CC(=O)OC1OCCOC1NC(=S)Nc1ccc(C)cc1 (stereo not given)				inactive	inactive	inactive	inactive
CCC(C)c1ccccc1OCCCNC1CCCC1 (stereo not given)				inactive	inactive	inactive	inactive
CCc1nc2sc3c(=O)[nH]cnc3c2c2c1CSC(C)(C)C2				inactive	inactive	inactive	inactive
COc1ccc(Nc2nc(-c3sc(C)nc3C)cs2)c(OC)c1				inactive	inactive	inactive	inactive
C/C(=N\NC(=O)C(=O)Nc1cccc(C(F)(F)F)c1)c1ccc(Cl)s1				inactive	inactive	inactive	inactive
COc1ccc(N2CCN(C(=O)COC(=O)/C=C/c3ccc(OC(F)F)cc3)CC2)cc1	178% (active)	64.5% (active)	228% (active)	inactive			
COc1ccc(OCC(=O)NC(=S)Nc2ccc(N3CCOCC3)c(Cl)c2)cc1	142% (active)	33.5% (active)		inactive			inactive
O=C(Nc1cc([N+](=O)[O-])ccc1N1CCCC1)c1cccs1				inactive	inactive	inactive	inactive
Cc1ccccc1CC(=O)NC1CCN(Cc2ccccc2)CC1				inactive	inactive	inactive	inactive

Source: PubChem BioAssay
